Results: ChEMBL document CHEMBL1136989, “Targeting human gastrointestinal stromal tumor cells with a quadruplex-binding small molecule” (J Med Chem, 2009)
Activity calls are given as the source filed them. No cut-off for these calls is given here.

How the values were obtained:
[1] = biological target: Mast/stem cell growth factor receptor Kit (Homo sapiens) (UniProt P10721); experiment: Reduction in KIT mRNA expression in human GIST882 cells after 24 hrs; assay type: functional, cell-based
In short: (§1)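 GIST882 cells (1×10^6) exposed to drug for 24 hr. Total RNA extracted, and 250 ng used for one-step RT-PCR of KIT, MYC, hTERT and N-RAS. Band levels normalized to GAPDH and to untreated control.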

[2] = Antiproliferative activity against human GIST882 cells after 96 hrs by SRB assay; assay type: functional, cell-based; details: GIST882, 96 h
In short: (§2)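 Sulforhodamine B assay after 96 hr continuous drug exposure; IC50 in μM taken as the mean of triplicate experiments. GIST882 cells were kept in RPMI 1640 with 15% FBS. HT-29 and MCF-7 were kept in DMEM with 10% FBS, and HGC-27 in MEM with 10% FBS.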

MCF7 = experiment: Antiproliferative activity against human MCF7 cells after 96 hrs by SRB assay; assay type: functional, cell-based; details: MCF7, 96 h; in short: as §2
Nucleic Acid [3] = experiment: Stabilization of human G4-telomeric quadruplex assessed as melting temperature by FRET assay; assay type: nucleic-acid assay
In short: (§3)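 FRET melting of FAM/TAMRA dual-labelled oligonucleotides, annealed at 90°C in 60 mM K+ cacodylate buffer pH 7.4. Final conditions: 200 nM DNA and 500 nM ligand. Fluorescence read at 0.5°C steps from 30 to 100°C, ramping 1°C/min, with excitation 450–495 nm and emission 515–545 nm. Tm taken as the derivative maximum; ΔTm given relative to ligand-free control.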

HT-29 = experiment: Antiproliferative activity against human HT-29 cells after 96 hrs by SRB assay; assay type: functional, cell-based; details: HT-29, 96 h; in short: as §2
Nucleic Acid [4] = experiment: Stabilization of synthetic duplex DNA assessed as melting temperature by FRET assay; assay type: nucleic-acid assay; in short: as §3
Nucleic Acid [5] = experiment: Stabilization of human G4-KIT1 DNA quadruplex assessed as melting temperature by FRET assay; assay type: nucleic-acid assay; in short: as §3
HGC-27 = experiment: Antiproliferative activity against human HGC27 cells after 96 hrs by SRB assay; assay type: functional, cell-based; details: HGC-27, 96 h; in short: as §2
[6] = Cytotoxicity against human GIST48 cells assessed as effect on cell viability after 3 to 6 days by luciferase based luminescence assay; assay type: functional
In short: (§4)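 CellTiter-Glo luciferase/ATP luminescence viability read-out. Cells plated at 10,000–30,000 per well and grown overnight in serum-containing medium, then dosed for 3 to 6 days alongside a water-solvent control. Signal normalized to control; each point in triplicate. GIST882, GISTT1 and LMS04 were grown in RPMI 1640 with 15% FBS. GIST48 and GIST48B were grown in F10 with 15% FBS, mito+ serum extender and bovine pituitary extract.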

Nucleic Acid [7] = experiment: Stabilization of human G4-KIT2 DNA quadruplex assessed as melting temperature by FRET assay; assay type: nucleic-acid assay; in short: as §3
[8] = biological target: Telomerase reverse transcriptase (Homo sapiens) (UniProt O14746); experiment: Inhibition of telomerase in human GIST882 cells at 0.5 uM by TRAP-LIG assay; assay type: cell-based
Chain of Telomerase reverse transcriptase (Homo sapiens) (O14746 whole entry): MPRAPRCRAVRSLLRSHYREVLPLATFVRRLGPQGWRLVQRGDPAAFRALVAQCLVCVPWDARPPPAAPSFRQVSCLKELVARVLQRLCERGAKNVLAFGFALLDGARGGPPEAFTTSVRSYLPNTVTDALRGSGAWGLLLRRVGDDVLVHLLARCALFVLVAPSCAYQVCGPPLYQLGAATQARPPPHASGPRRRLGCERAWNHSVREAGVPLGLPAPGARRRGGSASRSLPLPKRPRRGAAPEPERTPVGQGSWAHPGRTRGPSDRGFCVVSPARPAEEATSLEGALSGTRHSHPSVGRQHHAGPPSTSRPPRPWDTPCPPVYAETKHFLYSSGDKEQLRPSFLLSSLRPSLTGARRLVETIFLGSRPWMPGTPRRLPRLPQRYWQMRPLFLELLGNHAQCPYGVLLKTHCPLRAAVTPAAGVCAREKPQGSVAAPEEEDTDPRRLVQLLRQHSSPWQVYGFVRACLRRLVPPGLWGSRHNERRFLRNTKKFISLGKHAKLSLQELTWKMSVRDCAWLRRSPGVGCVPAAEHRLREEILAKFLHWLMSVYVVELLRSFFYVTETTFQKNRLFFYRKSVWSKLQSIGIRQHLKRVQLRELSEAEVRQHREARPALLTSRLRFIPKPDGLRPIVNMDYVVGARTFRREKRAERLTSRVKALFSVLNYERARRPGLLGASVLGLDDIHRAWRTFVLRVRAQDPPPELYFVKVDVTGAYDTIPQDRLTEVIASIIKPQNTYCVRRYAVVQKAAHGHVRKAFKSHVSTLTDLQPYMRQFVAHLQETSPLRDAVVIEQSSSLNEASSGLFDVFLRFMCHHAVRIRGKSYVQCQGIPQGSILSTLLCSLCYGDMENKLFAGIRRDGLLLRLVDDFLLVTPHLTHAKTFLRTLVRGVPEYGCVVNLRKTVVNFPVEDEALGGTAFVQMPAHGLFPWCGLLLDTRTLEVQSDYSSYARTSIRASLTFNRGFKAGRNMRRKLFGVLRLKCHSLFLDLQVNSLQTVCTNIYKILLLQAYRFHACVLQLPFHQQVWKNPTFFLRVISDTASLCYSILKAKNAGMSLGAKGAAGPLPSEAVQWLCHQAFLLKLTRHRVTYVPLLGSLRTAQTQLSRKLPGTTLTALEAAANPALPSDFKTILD
In short: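 TRAP-LIG assay on GIST882 cells treated for one week. Cell protein extract in CHAPS lysis buffer was elongated with TS primer in TRAP buffer at 30°C for 10 min, then purified. A second PCR with ACX/TS primers ran 35 cycles. Products were run on 12% PAGE and stained with SYBR green. Ladder intensity was normalized to an untreated-protein positive control after negative-control background subtraction.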

GIST48B = experiment: Cytotoxicity against human GIST48B cells assessed as effect on cell viability after 3 to 6 days by luciferase based luminescence assay; assay type: functional; in short: as §4
GIST882 [9] = experiment: Antiproliferative activity against human GIST882 cells at 0.5 uM after 1 week; assay type: functional, cell-based
In short: (§5)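 Long-term proliferation of GIST882 cells under continuous exposure for three weeks at 0.1, 0.25 or 0.5 μM. Growth followed as cumulative population doublings relative to an untreated control arm.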

[10] = biological target: Mast/stem cell growth factor receptor Kit (Homo sapiens) (UniProt P10721); experiment: Reduction in KIT protein expression in human GIST882 cells at 1 uM after 24 hrs by Western blot; assay type: functional, cell-based
In short: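 GIST882 cells treated for 24 hr, compound at 0.5 or 1 μM and imatinib at 5 or 10 μM. Lysate protein measured by Bradford, then electrophoresis and immunoblotting for total KIT with an actin loading control.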

GIST882 [11] = experiment: Cytotoxicity against human GIST882 cells assessed as growth inhibition at 0.25 uM after 1 week; assay type: functional, cell-based; in short: as §5
GIST882 [12] = experiment: Cytotoxicity against human GIST882 cells assessed as effect on cell viability after 3 to 6 days by luciferase based luminescence assay; assay type: functional; in short: as §4
GIST882 [13] = experiment: Cytotoxicity against human GIST882 cells assessed as growth inhibition at 0.5 uM after 1 week; assay type: functional, cell-based; in short: as §5
Homo sapiens = organism: Homo sapiens; experiment: Cytotoxicity against human LMSO4 cells assessed as effect on cell viability after 3 to 6 days by luciferase based luminescence assay; assay type: functional; in short: as §4
GIST882 [14] = experiment: Antiproliferative activity against human GIST882 cells at 0.1 uM after 2 weeks; assay type: functional, cell-based; in short: as §5
GIST882 [15] = experiment: Antiproliferative activity against human GIST882 cells at 0.25 uM after 1 week; assay type: functional, cell-based; in short: as §5
[16] = Reduction in MYC mRNA expression in human GIST882 cells after 24 hrs; assay type: functional, cell-based; parameters: scale not given: the % may be the effect or the level left; in short: as §1
[17] = biological target: Mast/stem cell growth factor receptor Kit (Homo sapiens) (UniProt P10721); experiment: Reduction in KIT mRNA expression in human GIST882 cells at 1 uM after 24 hrs relative to GAPDH level; assay type: functional, cell-based; parameters: scale not given: the % may be the effect or the level left; in short: as §1
[18] = Reduction in telomerase mRNA expression in human GIST882 cells after 24 hrs; assay type: functional, cell-based; in short: as §1
[19] = Reduction in N-RAS mRNA expression in human GIST882 cells after 24 hrs; assay type: functional, cell-based; in short: as §1
GISTT1 = experiment: Cytotoxicity against human GISTT1 cells assessed as effect on cell viability after 3 to 6 days by luciferase based luminescence assay; assay type: functional; in short: as §4
[20] = biological target: Mast/stem cell growth factor receptor Kit (Homo sapiens) (UniProt P10721); experiment: Reduction in KIT protein expression in human GIST882 cells after 24 hrs by Western blot; assay type: functional, cell-based
In short: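 GIST882 cells (RPMI 1640 + 15% FBS) exposed 24 hr to 0.5 or 1 µM test compound, or imatinib at 5 and 10 µM. Lysates protein-quantified by Bradford, then electrophoresed and immunoblotted for total KIT, with actin blot as loading control; vehicle-treated cells as reference.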

Chain of Mast/stem cell growth factor receptor Kit (Homo sapiens) (P10721 whole entry): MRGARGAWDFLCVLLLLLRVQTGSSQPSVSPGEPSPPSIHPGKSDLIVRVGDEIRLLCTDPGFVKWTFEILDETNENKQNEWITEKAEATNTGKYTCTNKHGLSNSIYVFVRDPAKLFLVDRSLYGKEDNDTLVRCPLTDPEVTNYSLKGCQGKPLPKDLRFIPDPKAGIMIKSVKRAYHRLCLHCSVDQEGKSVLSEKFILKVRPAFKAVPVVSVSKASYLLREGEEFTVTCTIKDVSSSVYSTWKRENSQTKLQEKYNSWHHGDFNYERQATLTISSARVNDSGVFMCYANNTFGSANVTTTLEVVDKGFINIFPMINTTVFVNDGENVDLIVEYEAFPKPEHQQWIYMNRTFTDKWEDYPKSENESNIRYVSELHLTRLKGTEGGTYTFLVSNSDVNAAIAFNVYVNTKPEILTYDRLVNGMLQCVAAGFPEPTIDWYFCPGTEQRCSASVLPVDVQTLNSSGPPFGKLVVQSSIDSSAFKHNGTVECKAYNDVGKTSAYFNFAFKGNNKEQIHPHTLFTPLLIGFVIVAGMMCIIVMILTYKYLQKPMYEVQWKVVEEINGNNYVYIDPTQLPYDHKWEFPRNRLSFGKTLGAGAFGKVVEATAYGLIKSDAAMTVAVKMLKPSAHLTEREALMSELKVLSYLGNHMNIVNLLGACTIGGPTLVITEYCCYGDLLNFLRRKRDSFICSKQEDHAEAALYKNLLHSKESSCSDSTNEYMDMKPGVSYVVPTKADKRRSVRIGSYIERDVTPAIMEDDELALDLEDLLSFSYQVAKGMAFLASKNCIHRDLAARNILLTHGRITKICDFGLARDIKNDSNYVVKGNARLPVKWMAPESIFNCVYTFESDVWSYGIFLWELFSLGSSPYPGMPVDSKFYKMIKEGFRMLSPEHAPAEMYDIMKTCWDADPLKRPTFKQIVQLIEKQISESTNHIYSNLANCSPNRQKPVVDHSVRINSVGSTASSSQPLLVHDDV

SMILES	Activity [1]	IC50 [2]	IC50 (MCF7)	ΔTm (Nucleic Acid [3])	IC50 (HT-29)	ΔTm (Nucleic Acid [4])	ΔTm (Nucleic Acid [5])	IC50 (HGC-27)	IC50 [6]	ΔTm (Nucleic Acid [7])	Activity [20]	also measured
Cc1ccc(NC(=O)c2ccc(CN3CCN(C)CC3)cc2)cc1Nc1nccc(-c2cccnc2)n1 [IMATINIB]	inactive	1700 nM	11.5 µM	0.2 °C	60 nM	0.1 °C	0.2 °C	2400 nM	18.7 µM	0.2 °C		
O=C1c2cc(NCCN3CCCC3)c3c4c(cc(NCCN5CCCC5)c(c24)C(=O)N1CCN1CCCC1)C(=O)N(CCN1CCCC1)C3=O	Dose-dependent effect	1600 nM	0.02 µM	28.7 °C	30 nM	5.7 °C	11.2 °C	40 nM	0.5 µM	29 °C		Activity [8]: Active; Activity (GIST48B): inactive; Activity (GIST882 [9]): Active; Activity [10]: Active; Activity (GIST882 [11]): Active; Activity (GIST882 [12]): Active; Activity (GIST882 [13]): Active; Activity (Homo sapiens): inactive; Activity (GIST882 [14]): Active; Activity (GIST882 [15]): Active; Activity [16]: 25%; Activity [17]: 90%; Activity [18]: Active; Activity [19]: inactive; Activity (GISTT1): Active
CN(C)c1ccc(Nc2c3ccc(NC(=O)CCN4CCCC4)cc3nc3cc(NC(=O)CCN4CCCC4)ccc23)cc1	inactive	> 25000 nM	2.2 µM	21.6 °C	2700 nM	7.2 °C	6.5 °C	2600 nM		18.5 °C	inactive	
C[n+]1ccc(-c2c3nc(c(-c4cc[n+](C)cc4)c4ccc([nH]4)c(-c4cc[n+](C)cc4)c4ccc([nH]4)c(-c4cc[n+](C)cc4)c4nc2C=C4)C=C3)cc1 [TMPYP4]	inactive	13200 nM	6.1 µM	27.8 °C	4500 nM	8.7 °C	11.1 °C	2700 nM		21.6 °C	inactive	
